Results from publication PMC11995438 (Bioorganic & medicinal chemistry, 2023).
In brackets after ≈: the same amount, converted by molar mass. Entries after “also recorded” stand apart in the source; their conditions may differ. *1 amine or outer side, *2 acyl side, *3 side chain or, on linkers, in order; H or OH if unused. Where a SMILES comes first, the peptide text is derived from it. [ ]: non-standard residue; d: D form. X1 = CN([C@H](C(=O)[*:2])[C@@H](O)C(N)=O)[*:1]; Pro(4S-Me) = C[C@@H]1CN[C@H](C(=O)O)C1; N(OH)Ala = C[C@H](NO)C(=O)O; Lac = C[C@H](O)C(=O)O; Dha = C=C(N)C(=O)O

Assays:
CYP2C9 = CYP2C9 (Homo sapiens, UniProt P11712); assay: P450 inhibition in human hepatic microsomes, CYP2C9; type: in vitro ADME; details: for Human P450 Inhibition 2C9 %Inh.: at 10 μM
CYP1A2 = target: T1, CYP1A2 (Homo sapiens, UniProt P05177); assay: P450 inhibition in human hepatic microsomes, CYP1A2; type: in vitro ADME; details: for Human P450 Inhibition 1A2 %Inh.: at 10 μM
T1 sequence (P05177 1-516): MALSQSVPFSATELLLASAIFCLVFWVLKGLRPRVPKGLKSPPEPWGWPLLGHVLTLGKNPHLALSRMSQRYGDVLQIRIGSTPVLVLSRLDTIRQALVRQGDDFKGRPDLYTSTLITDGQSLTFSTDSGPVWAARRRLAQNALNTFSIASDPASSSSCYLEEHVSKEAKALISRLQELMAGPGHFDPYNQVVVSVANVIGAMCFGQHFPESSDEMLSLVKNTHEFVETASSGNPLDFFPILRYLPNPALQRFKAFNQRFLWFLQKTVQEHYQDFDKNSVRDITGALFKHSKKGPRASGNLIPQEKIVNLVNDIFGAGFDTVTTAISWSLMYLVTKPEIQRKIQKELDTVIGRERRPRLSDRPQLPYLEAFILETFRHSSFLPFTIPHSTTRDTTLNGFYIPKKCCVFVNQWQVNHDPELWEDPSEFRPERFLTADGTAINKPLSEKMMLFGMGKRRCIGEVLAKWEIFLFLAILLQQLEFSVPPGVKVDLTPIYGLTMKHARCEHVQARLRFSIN

human MDR1/P-gp = human MDR1/P-gp (Homo sapiens, UniProt P08183); assay: MDCK-MDR1 permeability assay; details: dog, MDCK-MDR1, pH 7.4
PAMPA permeability = type: in vitro ADME; details: for Permeability-PAMPA Predicted level: predicted from PAMPA; for Permeability-PAMPA Tested: 5 μM, pH 7.4, 5 hours
[1] = Kinetic solubility in pH 7.4 phosphate buffered saline; type: physicochemical; details: 1% DMSO, 24 hours, top concentration 100 μM
[2] = Hepatic microsomal stability, mouse; type: in vitro ADME; details: liver microsomes, pH 7.4
[3] = Hepatic microsomal stability, human; type: in vitro ADME; details: liver microsomes, pH 7.4
CYP2D6 = CYP2D6 (Homo sapiens, UniProt P10635); assay: P450 inhibition in human hepatic microsomes, CYP2D6; type: in vitro ADME; details: for Human P450 Inhibition 2D6 %Inh.: at 10 μM
α-tubulin = assay: Immunoblot analysis of α-tubulin levels in SK-OV-3 cells; type: cell-based; details: 16 h
Outline: (§1)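 SK-OV-3 cells seeded at 2 × 10⁵/well and attached 24 h. Medium replaced, then ±1 h preincubation with 10 µM MG-132 before test compound or 0.5 % DMSO for 16 h. Whole-cell lysates normalised by BCA, run on 4–12 % SDS-PAGE, blotted to PVDF and detected by chemiluminescence. Densitometry of a representative blot, normalised to GAPDH and to DMSO without MG-132.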

[4] = target: T2, gatorbulin site of tubulin (Bos taurus, UniProt P81947+Q6B856); assay: Binding constants by MTC displacement; set-up: species or system calf; details: 10 μM tubulin plus 10 μM MTC, compound up to 100 μM
[5] = tested on: SK-OV-3-MDR1-M6/6 cell line; details: cited from earlier work
[6] = Plasma protein binding by equilibrium dialysis, human plasma; type: in vitro ADME; details: for Plasma Protein Binding Human (%free): 2 μM, equilibrium dialysis 6 h, 37 °C
[7] = tested on: SK-OV-3 ovarian cancer cells; assay: MTT viability assay, SK-OV-3; type: cell-based; details: for IC50: read-out: IC50 SK-OV-3, 48 h
[8] = tested on: HeLa cervical cancer cells; assay: MTT viability assay, HeLa; type: cell-based; details: read-out: IC50 HeLa, 48 h
Outline: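 HeLa cells grown in DMEM with 10 % FBS at 37 °C, 5 % CO₂. Seeded at 5000 cells/well, attached overnight, then exposed to a concentration series of test compound or 0.5 % DMSO. MTT read-out 48 h after treatment. IC50 by non-linear regression; mean ± SD, n = 3.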

[9] = target: human efflux transporter MDR1/P-gp (MDCK cells) (Homo sapiens, UniProt P08183); assay: MDCK-MDR1 permeability assay; details: for Permeability-MDCK-PgP Substrate?: P-gp substrate classification
[10] = Plasma protein binding by equilibrium dialysis, mouse plasma; type: in vitro ADME; details: for Plasma Protein Binding Mouse (%free): 2 μM, equilibrium dialysis 6 h, 37 °C
CYP3A4 [11] = target: T3, CYP3A4 (Homo sapiens, UniProt P08684); assay: P450 inhibition in human hepatic microsomes, CYP3A4; details: at 10 μM
β-tubulin = assay: Immunoblot analysis of β-tubulin levels in SK-OV-3 cells; type: cell-based; details: 16 h
Outline: as §1

[12] = target: T2, gatorbulin site of tubulin; details: cited from earlier work
CYP3A4 [13] = target: T3, CYP3A4; assay: in vitro; details: microsomes
[14] = human, liver microsomes, probe tolbutamide, hydroxylation to hydroxytolbutamide
[15] = human, liver microsomes, probe bufuralol, hydroxylation to 4'-hydroxybufuralol

C=C[C@H]1C[N@@]2CC[C@H]1C[C@@H]2[C@@H](O)c1ccnc2ccc(OC)cc12 [Qui, quinidine]
inhibition at 10 µM (CYP2C9; [14]): < 10% | inhibition at 10 µM (CYP1A2; human, liver microsomes): < 10% | Papp A→B at 90 min, 2 µM (human MDR1/P-gp): 1.6 ×10⁻⁶ cm/s | Papp B→A at 90 min, 2 µM (human MDR1/P-gp): 11.1 ×10⁻⁶ cm/s

CC(C)NCC(O)COc1cccc2ccccc12 (centres unmarked) [Pro, propranolol, reference compound]
Papp at 5 h, 5 µM (PAMPA permeability; PAMPA, pH 7.4): 5.7 ×10⁻⁶ cm/s | Permeability-PAMPA Predicted level (PAMPA permeability): high

CC(=O)O[C@H]1C(=O)[C@@]2(C)[C@H]([C@H](OC(=O)c3ccccc3)[C@]3(O)C[C@H](OC(=O)[C@H](O)[C@@H](NC(=O)c4ccccc4)c4ccccc4)C(C)=C1C3(C)C)[C@]1(OC(C)=O)CO[C@@H]1C[C@@H]2O [Pac, paclitaxel, reference compound]
Solubility Kinetic [1]: 1.3 µM (≈ 1.11 µg/mL)

CCN(CC)CCNC(=O)c1c(C)[nH]c(/C=C2\C(=O)Nc3ccc(F)cc32)c1C [Sun, sunitinib]
half-life at 1 µM [2]: 13.5 min | half-life at 1 µM [3]: 34.5 min

C=C1NC(=O)[C@H](C)N(O)C(=O)[C@H]([C@@H](O)C(N)=O)N(C)C(=O)[C@H](C)OC(=O)[C@@H]2C[C@H](C)CN2C1=O [GB1, Gatorbulin-1] (cyclo([Dha][Pro(4S-Me)][Lac][X1][N(OH)Ala]))
Human P450 Inhibition 2C9 %Inh. (CYP2C9): < 10 %Inh. | Human P450 Inhibition 2D6 %Inh. (CYP2D6): 11 %Inh. | reduction of α-tubulin levels (α-tubulin; 10 μM): 80% | effect on α- and β-tubulin levels (α-tubulin; without MG132): induced a reduction of both α- and β-tubulin levels | Kb (binding affinity, MTC) ([4]; listed as GB1 (1a)): 2.2 ± 0.7 × 10^6 M^−1 | effectiveness in P-gp overexpressing cells versus parental line [5]: less effective | Plasma Protein Binding Human (%free) [6]: 76 %free | Permeability-PAMPA Tested (PAMPA permeability): 4.5 10^−6 cm/s | Permeability-PAMPA Predicted level (PAMPA permeability): high | concentration at which active ([7]; SK-OV-3 and HeLa cells, 48 h): submicromolar | IC50 [7]: 216 nM | Human P450 Inhibition 1A2 %Inh. (CYP1A2): 13 %Inh. | IC50 [8]: 590 nM | Permeability-MDCK-PgP Mean Papp A to B ([9]; 2 μM, 90 minutes): 1.8 10^−6 cm/s | Permeability-MDCK-PgP Mean Papp B to A ([9]; 2 μM, 90 minutes): 1.6 10^−6 cm/s | Permeability-MDCK-PgP Substrate? [9]: not a P-gp substrate or is a poor P-gp substrate; also recorded: poor or non- | Plasma Protein Binding Mouse (%free) [10]: 80 %free | Human P450 Inhibition 3A4 %Inh. (CYP3A4 [11]): < 10 %Inh. | depletion of β-tubulin (β-tubulin; 3.2 μM): 80% | preference for β-tubulin over α-tubulin depletion (β-tubulin): ~ 3 fold | Solubility Kinetic [1]: > 100 µM | binding affinity reported previously [12]: 1.01e+06 M⁻¹

CC(=O)N1CCN(c2ccc(OCC3COC(Cn4ccnc4)(c4ccc(Cl)cc4Cl)O3)cc2)CC1 (centres unmarked) [Ket, ketoconazole]
inhibition at 1 µM (CYP2C9; [14]): 39% | inhibition at 1 µM (CYP1A2; human, liver microsomes): 13%

gatorbulin-2 [GB2]
Human P450 Inhibition 2C9 %Inh. (CYP2C9): 18 %Inh. | Human P450 Inhibition 2D6 %Inh. (CYP2D6): < 10 %Inh. | MTC displacement [4]: no MTC displacement | Plasma Protein Binding Human (%free) [6]: 60 %free | Permeability-PAMPA Tested (PAMPA permeability): 8.2 10^−6 cm/s | Permeability-PAMPA Predicted level (PAMPA permeability): high | IC50 [7]: > 100000 nM | Human P450 Inhibition 1A2 %Inh. (CYP1A2): < 10 %Inh. | IC50 [8]: > 100000 nM | Plasma Protein Binding Mouse (%free) [10]: 88 %free | Human P450 Inhibition 3A4 %Inh. (CYP3A4 [11]): < 10 %Inh. | Solubility Kinetic [1]: > 100 µM

Nc1ccc(S(=O)(=O)Nc2ccnn2-c2ccccc2)cc1 [Sul, sulfaphenazole, reference compound]
inhibition at 10 µM (CYP2D6; [15]): < 10% | inhibition at 10 µM (CYP1A2; human, liver microsomes): < 10%

CNC(=C[N+](=O)[O-])NCCSCc1ccc(CN(C)C)o1 [Ran, ranitidine, reference compound]
Permeability-PAMPA Predicted level (PAMPA permeability): low

NC(=O)N1c2ccccc2C=Cc2ccccc21 [Car, carbamazepine, reference compound]
fraction unbound at 6 h, 2 µM ([6]; human, plasma): 0.25 | fraction unbound at 6 h, 2 µM ([10]; mouse, plasma): 0.36

CC(C)(C)NCC(O)COc1cccc2c1CC(O)C(O)C2 (centres unmarked) [Nad, nadolol]
Permeability-MDCK-PgP Substrate? [9]: poor or non- | Papp A→B at 90 min, 2 µM (human MDR1/P-gp): 1.9 ×10⁻⁶ cm/s | Papp B→A at 90 min, 2 µM (human MDR1/P-gp): 1.5 ×10⁻⁶ cm/s | efflux ratio at 90 min, 2 µM (human MDR1/P-gp): 0.8

Cc1nc2c([nH]1)c(=O)n(C)c(=O)n2Cc1ccco1 [Fur, furafylline]
inhibition at 40 µM (CYP2C9; [14]): < 10% | inhibition at 40 µM (CYP2D6; [15]): < 10% | inhibition at 40 µM (CYP3A4 [13]): < 10% | inhibition at 40 µM (CYP1A2; human, microsomes): 82%

COc1cc([C@@H]2c3cc4c(cc3[C@H](O)[C@H]3COC(=O)[C@H]23)OCO4)cc(OC)c1OC [podophyllotoxin, reference compound]
Kb (binding affinity, MTC) [4]: 1.5e+07 M⁻¹
